Here are results for ten compounds from ChEMBL document CHEMBL4304798, “Iterative Optimization of the Cyclic Peptide SFTI-1 Yields Potent Inhibitors of Neutrophil Proteinase 3” (ACS Med Chem Lett, 2019).

In general, Ki refers to the dissociation constant of the complex between target and ligand, obtained from inhibition or displacement. Lower therefore signals tighter binding. As usually defined, the IC50 is the concentration at which inhibition is half-maximal.

One series concerns the target T1, Neutrophil elastase (Homo sapiens, UniProt P08246).
T1 sequence (P08246 whole entry): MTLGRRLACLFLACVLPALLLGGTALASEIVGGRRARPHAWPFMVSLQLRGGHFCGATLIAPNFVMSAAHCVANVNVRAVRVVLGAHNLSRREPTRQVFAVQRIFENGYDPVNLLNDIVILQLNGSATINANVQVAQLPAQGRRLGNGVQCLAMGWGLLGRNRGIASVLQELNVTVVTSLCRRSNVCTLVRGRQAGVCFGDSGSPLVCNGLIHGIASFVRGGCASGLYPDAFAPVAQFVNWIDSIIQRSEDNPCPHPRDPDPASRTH
Description: Inhibition of human neutrophil elastase using MeOSuc-AAPV-MCA as substrate by fluorescence based assay.

A further series concerns the target T2, Chymase (Homo sapiens, UniProt P23946).
T2 sequence (P23946 whole entry): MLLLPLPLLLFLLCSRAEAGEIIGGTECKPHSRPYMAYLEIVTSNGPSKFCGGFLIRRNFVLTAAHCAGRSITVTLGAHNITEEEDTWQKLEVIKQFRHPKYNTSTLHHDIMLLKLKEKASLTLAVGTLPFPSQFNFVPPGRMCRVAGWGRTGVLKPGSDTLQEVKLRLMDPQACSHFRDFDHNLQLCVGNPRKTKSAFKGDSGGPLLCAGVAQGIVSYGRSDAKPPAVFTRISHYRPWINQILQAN
Briefly: Inhibition of recombinant human chymase expressed in Pichia pastoris using NleTDY-pNA as substrate by fluorescence based assay.

The target of the next series is T3, Myeloblastin (Homo sapiens, UniProt P24158).
T3 sequence (P24158 whole entry): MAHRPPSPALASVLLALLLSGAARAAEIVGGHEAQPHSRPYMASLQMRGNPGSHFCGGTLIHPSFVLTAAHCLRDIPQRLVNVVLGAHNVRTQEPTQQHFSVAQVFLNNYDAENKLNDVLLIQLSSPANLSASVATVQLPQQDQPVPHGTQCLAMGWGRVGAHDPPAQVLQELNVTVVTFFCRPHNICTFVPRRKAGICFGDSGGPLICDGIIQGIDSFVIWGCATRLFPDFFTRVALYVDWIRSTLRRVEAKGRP
Briefly: Inhibition of purified human proteinase 3 using MeOSuc-AAPV-MCA as substrate by fluorescence based assay.

Another series addresses Trypsin (Homo sapiens, UniProt P07477+P07478+P35030). Briefly: Inhibition of recombinant human trypsin using Boc-VPR-MCA as substrate by fluorescence based assay. Type of series: protein assay.
Another series concerns the target Chymotrypsin (Homo sapiens, UniProt Q99895+P17538+P40313+Q6GPI1). Description: Inhibition of human chymotrypsin using Suc-AAPF-MCA as substrate by fluorescence based assay. It counts as protein assay.
The target in a further series is Prothrombin (Homo sapiens, UniProt P00734). Briefly: Inhibition of recombinant human alpha thrombin using Boc-VPR-MCA as substrate by fluorescence based assay.
Series [1] is described as follows: Stability in human serum at 400 uM measured after 24 hrs by RP-HPLC analysis. The note with it: read-out: Stability. Type of series: ADME, cell-free. The method in brief:
(§1)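 Peptides incubated in human serum at 37 °C and sampled over time. Values are mean ± SEM from three experiments.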

The target in the next series is T4, Cathepsin G (Homo sapiens, UniProt P08311).
T4 sequence (P08311 whole entry): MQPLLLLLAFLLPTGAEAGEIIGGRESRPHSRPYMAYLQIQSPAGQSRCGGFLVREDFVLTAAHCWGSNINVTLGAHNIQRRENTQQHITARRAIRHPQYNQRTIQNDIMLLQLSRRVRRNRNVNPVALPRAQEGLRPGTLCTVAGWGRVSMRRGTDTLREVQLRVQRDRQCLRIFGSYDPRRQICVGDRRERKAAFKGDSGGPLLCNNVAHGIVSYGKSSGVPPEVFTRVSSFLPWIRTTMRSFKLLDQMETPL
Briefly: Inhibition of human Cathepsin G using Suc-AAPF-MCA as substrate by fluorescence based assay.

Series [2] has as its target T5, Myeloblastin (Homo sapiens) (UniProt P24158).
T5 sequence (whole entry): T3 sequence (P24158 whole entry)
Briefly: Competitive inhibition of purified human proteinase 3 at 40 nM using MeOSuc-AAPV-MCA as substrate by fluorescence based assay. The method in brief:
(§2)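 Competitive inhibition screen against PR3, with each peptide variant tested at two fixed inhibitor concentrations.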

Series [3] deals with T5, Myeloblastin (Homo sapiens). Briefly: Competitive inhibition of purified human proteinase 3 at 160 nM using MeOSuc-AAPV-MCA as substrate by fluorescence based assay. The method in brief:
as §2

Series [4] addresses T6, Neutrophil elastase (Homo sapiens) (UniProt P08246).
T6 sequence (whole entry): T1 sequence (P08246 whole entry)
Description: Inhibition of human neutrophil elastase at 2.5 to 40 nM using MeOSuc-AAPV-MCA as substrate by fluorescence based assay.

Series [5] can be described thus: Stability in human serum at 400 uM measured after 2 hrs by RP-HPLC analysis. It counts as ADME, cell-free. The method in brief: as §1

Molecules are shown by their SMILES. Calls of active or inactive are those of the source. No cut-off for these calls is given here. Positions of bridges follow the written chain, without caps; N, C: chain ends. Non-standard residues stand in square brackets, D forms with d. Residues, ends and D or L forms follow the SMILES beside them. ξ: configuration not given here. *: point of attachment. ClZ = O=C(OCc1ccccc1Cl)*; ξAbu = CCC(N)C(=O)O

Turning to `CCCC1NC(=O)[C@H](Cc2ccc(O)cc2)NC(=O)[C@@H]2CSSC[C@H](NC(=O)[C@H]([C@@H](C)CC)NC(=O)[C@@H]3CCCN3C(=O)[C@@H]3CCCN3C(=O)[C@H](Cc3ccc(O)cc3)NC(=O)[C@H](CO)NC1=O)C(=O)N[C@@H](CC(N)=O)C(=O)N1CCC[C@H]1C(=O)N[C@@H](CC(N)=O)C(=O)NCC(=O)N[C@@H](Cc1ccc(-c3ccccc3)cc1)C(=O)N2` (stereo partly drawn) (HELM PEPTIDE1{[O=C([C@H](Cc1ccc(-c2ccccc2)cc1)N[*:1])[*:2]].C.Y.[CCCC(N[*:1])C(=O)[*:2]].S.Y.P.P.I.C.N.P.N.G}$PEPTIDE1,PEPTIDE1,2:R3-10:R3|PEPTIDE1,PEPTIDE1,1:R1-14:R2$$$V2.0), the inhibitory constant (Ki) at Neutrophil elastase was 0.016 µM; on Myeloblastin, 0.0061 µM; on Chymotrypsin, 0.463 µM. Also, the IC50 is greater than 10 µM on Chymase, greater than 10 µM on Trypsin, greater than 10 µM at Prothrombin and greater than 5 µM at Cathepsin G. Moreover, in series [1], the remaining at 24 h, 400 µM is 90 to 95%.

With `CCC1NC(=O)[C@H](Cc2ccc(O)cc2)NC(=O)[C@@H]2CSSC[C@H](NC(=O)[C@H]([C@@H](C)CC)NC(=O)[C@@H]3CCCN3C(=O)[C@@H]3CCCN3C(=O)[C@H](Cc3ccc(O)cc3)NC(=O)[C@H](CO)NC1=O)C(=O)N[C@@H](CC(N)=O)C(=O)N1CCC[C@H]1C(=O)N[C@@H](CC(N)=O)C(=O)NCC(=O)N[C@@H]([C@@H](C)O)C(=O)N2` (stereo partly drawn) (HELM PEPTIDE1{C.N.P.N.G.T.C.Y.[CCC(N[*:1])C(=O)[*:2]].S.Y.P.P.I}$PEPTIDE1,PEPTIDE1,1:R3-7:R3|PEPTIDE1,PEPTIDE1,1:R1-14:R2$$$V2.0), the values for the Ki on Neutrophil elastase and at Myeloblastin were 0.0032 µM and 0.007 µM, respectively. Further, the IC50 on Chymase, on Trypsin, on Chymotrypsin, at Prothrombin and at Cathepsin G was greater than 10 µM in each case. Moreover, in [2], the inhibition entry was “Active”. Also, in series [1], the remaining at 24 h, 400 µM fell in the range of 90 to 95%.

In the case of `CCC1NC(=O)[C@H](CC(=O)O)NC(=O)[C@@H]2CSSC[C@H](NC(=O)[C@H]([C@@H](C)CC)NC(=O)[C@@H]3CCCN3C(=O)[C@@H]3CCCN3C(=O)[C@H](Cc3ccc(O)cc3)NC(=O)[C@H](CO)NC1=O)C(=O)N[C@@H](CC(N)=O)C(=O)N1CCC[C@H]1C(=O)N[C@@H](CC(N)=O)C(=O)NCC(=O)N[C@@H]([C@@H](C)O)C(=O)N2` (stereo partly drawn) (HELM PEPTIDE1{C.D.[CCC(N[*:1])C(=O)[*:2]].S.Y.P.P.I.C.N.P.N.G.T}$PEPTIDE1,PEPTIDE1,1:R3-9:R3|PEPTIDE1,PEPTIDE1,1:R1-14:R2$$$V2.0), the “inhibition activity (active/inactive)” value in series [3] is “Active”.

For `CCC1NC(=O)[C@H](Cc2ccc(O)cc2)NC(=O)[C@@H]2CSSC[C@H](NC(=O)[C@H]([C@@H](C)CC)NC(=O)[C@@H]3CCCN3C(=O)[C@@H]3CCCN3C(=O)[C@H](CCC(=O)O)NC(=O)[C@H](CO)NC1=O)C(=O)N[C@@H](CC(N)=O)C(=O)N1CCC[C@H]1C(=O)N[C@@H](CC(N)=O)C(=O)NCC(=O)N[C@@H]([C@@H](C)O)C(=O)N2` (stereo partly drawn) (HELM PEPTIDE1{C.N.P.N.G.T.C.Y.[CCC(N[*:1])C(=O)[*:2]].S.E.P.P.I}$PEPTIDE1,PEPTIDE1,1:R3-7:R3|PEPTIDE1,PEPTIDE1,1:R1-14:R2$$$V2.0), in series [3], the “inhibition activity (active/inactive)” value was “Active”.

As for `CCC1NC(=O)[C@H](Cc2ccc(O)cc2)NC(=O)[C@@H]2CSSC[C@H](NC(=O)[C@H]([C@@H](C)CC)NC(=O)[C@@H]3CCCN3C(=O)[C@@H]3CCCN3C(=O)[C@H](Cc3ccc(O)cc3)NC(=O)[C@H](CO)NC1=O)C(=O)N[C@@H](CC(N)=O)C(=O)N1CCC[C@H]1C(=O)N[C@@H](CC(N)=O)C(=O)NCC(=O)N[C@@H](Cc1ccc(-c3ccccc3)cc1)C(=O)N2` (stereo partly drawn) (HELM PEPTIDE1{[O=C([C@H](Cc1ccc(-c2ccccc2)cc1)N[*:1])[*:2]].C.Y.[CCC(N[*:1])C(=O)[*:2]].S.Y.P.P.I.C.N.P.N.G}$PEPTIDE1,PEPTIDE1,2:R3-10:R3|PEPTIDE1,PEPTIDE1,1:R1-14:R2$$$V2.0), the Ki is 0.024 µM on Neutrophil elastase and 0.017 µM at Myeloblastin. Further, the half-maximal inhibitory concentration (IC50) on Chymase, at Trypsin, on Chymotrypsin, on Prothrombin and on Cathepsin G was greater than 10 µM in each case. In addition, the inhibition result in series [4] was “Active”. In series [1], the remaining at 24 h, 400 µM was in the range of 90 to 95%.

In the case of `CCC1NC(=O)[C@H](Cc2ccc(O)cc2)NC(=O)[C@@H]2CSSC[C@H](NC(=O)[C@H]([C@@H](C)CC)NC(=O)[C@@H]3CCCN3C(=O)[C@@H]3CCCN3C(=O)[C@H](Cc3c[nH]c4ccccc34)NC(=O)[C@H](CO)NC1=O)C(=O)N[C@@H](CC(N)=O)C(=O)N1CCC[C@H]1C(=O)N[C@@H](CC(N)=O)C(=O)NCC(=O)N[C@@H]([C@@H](C)O)C(=O)N2` (stereo partly drawn) (HELM PEPTIDE1{C.N.P.N.G.T.C.Y.[CCC(N[*:1])C(=O)[*:2]].S.W.P.P.I}$PEPTIDE1,PEPTIDE1,1:R3-7:R3|PEPTIDE1,PEPTIDE1,1:R1-14:R2$$$V2.0), the inhibition result in series [2] was “Active”.

Consider `CCC1NC(=O)[C@H](Cc2ccc(O)cc2)NC(=O)[C@@H]2CSSC[C@H](NC(=O)[C@H]([C@@H](C)CC)NC(=O)[C@@H]3CCCN3C(=O)[C@@H]3CCCN3C(=O)[C@H](CC(=O)O)NC(=O)[C@H](CO)NC1=O)C(=O)N[C@@H](CC(N)=O)C(=O)N1CCC[C@H]1C(=O)N[C@@H](CC(N)=O)C(=O)NCC(=O)N[C@@H]([C@@H](C)O)C(=O)N2` (stereo partly drawn) (HELM PEPTIDE1{C.N.P.N.G.T.C.Y.[CCC(N[*:1])C(=O)[*:2]].S.D.P.P.I}$PEPTIDE1,PEPTIDE1,1:R3-7:R3|PEPTIDE1,PEPTIDE1,1:R1-14:R2$$$V2.0), for which the “inhibition activity (active/inactive)” value in [3] is “Active”.

`CC[C@H](C)[C@@H]1NC(=O)[C@@H]2CCCN2C(=O)[C@@H]2CCCN2C(=O)[C@H]([C@@H](C)CC)NC(=O)[C@H](CO)NC(=O)[C@H](CCCCN)NC(=O)[C@H]([C@@H](C)O)NC(=O)[C@@H](NC(=O)[C@H](CCCNC(=N)N)NC(=O)CN)CSSC[C@@H](C(=O)N[C@@H](Cc2ccccc2)C(=O)N2CCC[C@H]2C(=O)N[C@@H](CC(=O)O)C(=O)O)NC1=O`: in series [5], the Stability entry is “Unstable”.

For the compound `CCC1NC(=O)[C@H](Cc2ccc(O)cc2)NC(=O)[C@@H]2CSSC[C@H](NC(=O)[C@H]([C@@H](C)CC)NC(=O)[C@@H]3CCCN3C(=O)[C@@H]3CCCN3C(=O)[C@H](Cc3ccc(O)cc3)NC(=O)[C@H](CO)NC1=O)C(=O)N[C@@H](CC(N)=O)C(=O)N1CCC[C@H]1C(=O)N[C@@H](CC(N)=O)C(=O)NCC(=O)N[C@@H](CCCCNC(=O)OCc1ccccc1Cl)C(=O)N2` (stereo partly drawn) (cyclo(CNPNGK(ClZ)CY[ξAbu]SYPPI); disulfide 1-7), the inhibition entry in series [4] was “Active”.

As to `CCC1NC(=O)[C@H](CC(=O)O)NC(=O)[C@@H]2CSSC[C@H](NC(=O)[C@H]([C@@H](C)CC)NC(=O)[C@@H]3CCCN3C(=O)[C@@H]3CCCN3C(=O)[C@H](CC(=O)O)NC(=O)[C@H](CO)NC1=O)C(=O)N[C@@H](CC(N)=O)C(=O)N1CCC[C@H]1C(=O)N[C@@H](CC(N)=O)C(=O)NCC(=O)N[C@@H]([C@@H](C)O)C(=O)N2` (stereo partly drawn) (HELM PEPTIDE1{C.D.[CCC(N[*:1])C(=O)[*:2]].S.D.P.P.I.C.N.P.N.G.T}$PEPTIDE1,PEPTIDE1,1:R3-9:R3|PEPTIDE1,PEPTIDE1,1:R1-14:R2$$$V2.0), in [3], the “inhibition activity (active/inactive)” value was “Active”.
